Assay: Toxicity liver stage against HepG2, at 10uM
Type: cell-based
Set-up: test concentration 10 uM, cell line HepG2-A16-CD81EGFP
Details: human, HepG2-A16-CD81EGFP cells; read-out: INHIBITION
How it was run: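 Uninfected HepG2-A16-CD81EGFP cells, 3 × 10^3 per well, 1536-well, plated on prespotted compound at 10 μM final, parasite-free screening media added to match infected plates; puromycin 10 μM positive, DMSO 0.5% negative; run in parallel with 48 h PbLuc assay at 37 °C, 5% CO2; viability by CellTiter-Glo luminescence, normalized to controls.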

With `CCC1=N[C@@]2(CC[C@@H]3CN(C(=O)NCC4CCCCC4)C[C@@H]32)C(=O)N1` as the molecule, how does the cytotoxicity at 10 µM read?
The cytotoxicity at 10 µM was -70.2%.

Which cytotoxicity at 10 µM does the source give for `NC1CCCN(Cc2cccc(C(F)(F)F)c2)C1=O` (stereo unspecified) here?
Its cytotoxicity at 10 µM is 5.85%.

Which cytotoxicity at 10 µM does the source give for `O=C(CCOc1ccccc1F)N1CCCCC1Cn1cccn1` (stereo unspecified) here?
The cytotoxicity at 10 µM was -4.47%.

For `CC(C)c1nc(CN2CCOC(Cn3cncn3)C2)cs1` (stereo unspecified), which cytotoxicity at 10 µM is on record?
Its cytotoxicity at 10 µM is -4.39%.

For `COc1cccc(F)c1-c1c[nH]c(C)n1`, which cytotoxicity at 10 µM is on record?
The cytotoxicity at 10 µM was -0.654%.

With `CNC(=O)Cn1cc(C#N)c(=O)c2cc(Br)ccc21` as the molecule, how does the cytotoxicity at 10 µM read?
Its cytotoxicity at 10 µM is 23.7%.

For `CCc1ncc(C(=O)N(CCOC)Cc2nccs2)cn1`, which cytotoxicity at 10 µM is on record?
Its cytotoxicity at 10 µM is -1.47%.

Which cytotoxicity at 10 µM does the source give for `O=C(NC1CC1)c1cc(Cl)ccc1-n1cnnn1` here?
Its cytotoxicity at 10 µM is 3.73%.

Which cytotoxicity at 10 µM does the source give for `CNC(=O)NC(=O)CN1CCN(CC(F)(F)F)CC1(C)C` here?
Its cytotoxicity at 10 µM is 10.7%.

Which cytotoxicity at 10 µM does the source give for `CCc1nsc(NC2CC(=O)N(C(C)(C)C)C2)n1` (stereo unspecified) here?
Its cytotoxicity at 10 µM is 5.6%.

Which cytotoxicity at 10 µM does the source give for `COc1ccc(-c2cccc(-c3ccn(CC4COCCO4)n3)c2)nn1` (stereo unspecified) here?
Its cytotoxicity at 10 µM is -7.78%.

Which cytotoxicity at 10 µM does the source give for `CCOCCN1CCN(CC(=O)NC2(C#N)CCCC2)CC1CC` (stereo unspecified) here?
Its cytotoxicity at 10 µM is 7.73%.

With `CNC(=O)CN1CCC(NC(=O)CC(C)CCc2ccccc2)CC1` (stereo unspecified) as the molecule, how does the cytotoxicity at 10 µM read?
The cytotoxicity at 10 µM was 8.47%.

With `COc1cccc2c1N(S(=O)(=O)c1cc(C(=O)O)cs1)CCC2` as the molecule, how does the cytotoxicity at 10 µM read?
The cytotoxicity at 10 µM was -1.95%.

For `Cc1ccc(C2CCCCCN2Cc2cn(C)nc2C)s1` (stereo unspecified), which cytotoxicity at 10 µM is on record?
Its cytotoxicity at 10 µM is -6.47%.

For `Cc1ccc(N2CCCN(C(=O)CCC3CCCO3)CC2)nn1` (stereo unspecified), which cytotoxicity at 10 µM is on record?
Its cytotoxicity at 10 µM is -16.3%.

For `Cc1cc(C(=O)N2CCC[C@]3(C[C@H](OCC4CC4)CO3)C2)no1`, which cytotoxicity at 10 µM is on record?
Its cytotoxicity at 10 µM is -78.8%.

With `Cc1ocnc1C(=O)N(C)[C@@H]1CC[C@@H](Oc2ccccc2)[C@@H]1O` as the molecule, how does the cytotoxicity at 10 µM read?
The cytotoxicity at 10 µM was -0.658%.

Which cytotoxicity at 10 µM does the source give for `O=C(NC1CCc2cc(Cl)ccc21)C1CCN(C(=O)C2CC2)CC1` (stereo unspecified) here?
The cytotoxicity at 10 µM was -1.43%.

Which cytotoxicity at 10 µM does the source give for `O=C1CN(Cc2cn(C3CCN(C4CSCCSC4)CC3)nn2)CCN1` here?
Its cytotoxicity at 10 µM is -48.8%.

Which cytotoxicity at 10 µM does the source give for `COC(=O)CCCNC(=O)COc1ccccc1C(F)(F)F` here?
The cytotoxicity at 10 µM was -0.969%.

With `Cc1n[nH]c(CN2CCN(c3ncnc4scc(C)c34)CC2)c1Cl` as the molecule, how does the cytotoxicity at 10 µM read?
The cytotoxicity at 10 µM was 58.4%.

With `COc1ccccc1CN1CCN(CCN2CCOC2=O)CC1` as the molecule, how does the cytotoxicity at 10 µM read?
Its cytotoxicity at 10 µM is -11.2%.

For `Cc1cccc(C)c1NC(=O)CCNC(=O)c1ccoc1`, which cytotoxicity at 10 µM is on record?
The cytotoxicity at 10 µM was 3.03%.

Which cytotoxicity at 10 µM does the source give for `CC(=O)Nc1cccc(CNC(=O)N(C)Cc2ccccc2)c1` here?
Its cytotoxicity at 10 µM is -2.11%.

Which cytotoxicity at 10 µM does the source give for `O=C(NCCNC(=O)C1CC1)c1sccc1Br` here?
Its cytotoxicity at 10 µM is 1.66%.

For `O=C(NCc1nncn1C1CC1)Nc1ccc(OC2CCC2)c(F)c1`, which cytotoxicity at 10 µM is on record?
The cytotoxicity at 10 µM was -3.2%.

Which cytotoxicity at 10 µM does the source give for `COc1ccc(CNC(C)Cn2cccn2)cc1OC` (stereo unspecified) here?
The cytotoxicity at 10 µM was -0.966%.

With `COc1ccccc1C1(CNc2snc(Cl)c2C#N)CCCC1` as the molecule, how does the cytotoxicity at 10 µM read?
Its cytotoxicity at 10 µM is 31.6%.

For `CCOc1cccc(NC(=O)c2cc(C)on2)n1`, which cytotoxicity at 10 µM is on record?
Its cytotoxicity at 10 µM is -2.14%.

For `Cn1cccc1C(=O)N1CCC2(CCCN2c2ncccn2)CC1`, which cytotoxicity at 10 µM is on record?
Its cytotoxicity at 10 µM is 6.07%.

Which cytotoxicity at 10 µM does the source give for `CNC(=O)c1coc(-c2csc(C)n2)c1` here?
Its cytotoxicity at 10 µM is 6.96%.

For `Cc1c(Br)cccc1C(=O)NCc1cnn(C)c1`, which cytotoxicity at 10 µM is on record?
Its cytotoxicity at 10 µM is 3.15%.

Which cytotoxicity at 10 µM does the source give for `CCOc1ccccc1C(CC(=O)Nc1ncc(C)s1)NC(C)=O` (stereo unspecified) here?
Its cytotoxicity at 10 µM is -15.3%.

For `CC(C)C(NC(=O)N1CCN(c2ccc(Cl)cc2)CC1)C(=O)NC1CC1` (stereo unspecified), which cytotoxicity at 10 µM is on record?
The cytotoxicity at 10 µM was 23.6%.

With `CC(C)CC(=O)N1CC[C@@H]2[C@H](CC1)N(S(C)(=O)=O)CCS2(=O)=O` as the molecule, how does the cytotoxicity at 10 µM read?
The cytotoxicity at 10 µM was -11.4%.

For `CC(C)c1nccn1C1CCCN(C(=O)c2cn3cccnc3n2)C1` (stereo unspecified), which cytotoxicity at 10 µM is on record?
The cytotoxicity at 10 µM was -3.63%.

With `Cc1cnc(CN2CCOC(CN(C)c3cccnn3)C2)cn1` (stereo unspecified) as the molecule, how does the cytotoxicity at 10 µM read?
Its cytotoxicity at 10 µM is 3.64%.

Which cytotoxicity at 10 µM does the source give for `O=C1CCCC2=C1C(c1ccccc1Cl)C1C(=O)NN=C1N2` (stereo unspecified) here?
The cytotoxicity at 10 µM was -11.6%.

For `CC(=O)Nc1ccc(CN2CCOC2=O)cc1`, which cytotoxicity at 10 µM is on record?
Its cytotoxicity at 10 µM is -6.24%.

With `CCOCC1CN(Cc2cccnc2OC)Cc2cnn(C)c21` (stereo unspecified) as the molecule, how does the cytotoxicity at 10 µM read?
Its cytotoxicity at 10 µM is -1.6%.

Which cytotoxicity at 10 µM does the source give for `CC(=O)Nc1cc(C(=O)Nc2cc(CC(C)(C)C)nn2C)ccc1F` here?
Its cytotoxicity at 10 µM is 0.388%.

For `CCS(=O)(=O)N(C)C1CCN(Cn2ccc(-c3ccc(F)cc3)n2)CC1`, which cytotoxicity at 10 µM is on record?
Its cytotoxicity at 10 µM is 1.95%.

For `CNC(=O)N1CCC2(CC1)CN(C)c1ccc(F)cc12`, which cytotoxicity at 10 µM is on record?
The cytotoxicity at 10 µM was -4.78%.

For `O=C(COC1CCCC1)N1CCC(C(O)c2ccc(F)cc2)CC1` (stereo unspecified), which cytotoxicity at 10 µM is on record?
Its cytotoxicity at 10 µM is 6.62%.

Which cytotoxicity at 10 µM does the source give for `O=C([C@@H]1CSCN1)N1CCC2(CC1)CNCc1ccccc12` here?
The cytotoxicity at 10 µM was -2.08%.

For `CCCS(=O)(=O)N1CCC(NC(=O)c2cc(CC)c(C)s2)CC1`, which cytotoxicity at 10 µM is on record?
Its cytotoxicity at 10 µM is -4.61%.

With `CCOCC(=O)Nc1cccnc1-n1ccnc1C` as the molecule, how does the cytotoxicity at 10 µM read?
Its cytotoxicity at 10 µM is 3.62%.

With `O=c1[nH][nH]c2cn(-c3ccc(Cl)cc3)c(=O)n12` as the molecule, how does the cytotoxicity at 10 µM read?
The cytotoxicity at 10 µM was 6.45%.

With `CC(C)C(Sc1ccccc1)C(=O)N(C)Cc1nnc2n1CCC2` (stereo unspecified) as the molecule, how does the cytotoxicity at 10 µM read?
Its cytotoxicity at 10 µM is -12.5%.

For `COCC1CN(Cc2ccc(C)o2)Cc2nnn(CC3CC3)c21` (stereo unspecified), which cytotoxicity at 10 µM is on record?
The cytotoxicity at 10 µM was -9.96%.

With `Cc1cnn(CC2CCCN2CC(=O)Nc2cc(C)nn2C)c1` (stereo unspecified) as the molecule, how does the cytotoxicity at 10 µM read?
The cytotoxicity at 10 µM was -20.1%.

For `Cc1ncsc1CN1C[C@@H]2CN(Cc3cccnc3)CCO[C@@H]2C1`, which cytotoxicity at 10 µM is on record?
Its cytotoxicity at 10 µM is 5.05%.

For `O=C([C@@H]1CC[C@@H]2[C@@H](CCN2c2ccncn2)O1)N1CCCCO1`, which cytotoxicity at 10 µM is on record?
The cytotoxicity at 10 µM was 3.13%.

For `c1cc(CNCc2ccnc(N3CCCCC3)c2)c2c(c1)OCCCO2`, which cytotoxicity at 10 µM is on record?
The cytotoxicity at 10 µM was 21.4%.

For `CN1CCC2(CC1)C(=O)N(CC1CC1)c1ccccc12`, which cytotoxicity at 10 µM is on record?
Its cytotoxicity at 10 µM is 3.21%.

— ChEMBL document CHEMBL4513216, “Probing the Open Global Health Chemical Diversity Library for Multistage-Active Starting Points for Next-Generation Antimalarials” (ACS Infect Dis, 2020)
